Here are results for 45 compounds from ChEMBL document CHEMBL1123700, “2-[(3-Pyridinylmethyl)thio]pyrimidine derivatives: new bronchosecretolytic agents” (1987).

The test system of experiment [1] is Mus musculus. The experiment can be described thus: Bronchosecretory activity measured as tracheal secretion of phenol red in mouse after oral administration. Format: functional. In a few lines:
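Male NMRI mice, food withheld 24 h, water free. Compounds suspended in 0.5% carboxymethylcellulose just before use and given by gavage at 5 mL/kg. Phenol red given intraperitoneally; 50 min after dosing it is measured photometrically in tracheal lavage fluid. Output compared with mean of vehicle controls. ED50 (dose giving 50% increase over control) by linear regression with 95% confidence limits.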

Experiment [2] relates to Canis familiaris. Description: Percent viscosity was determined in canine bronchial mucus, 1 hr after intravenous administration of 0.1 mg/kg. Format: functional, Canis lupus familiaris. Summed up:
(§1)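 Mongrel dogs (18-24 kg), food withheld 16 h, anesthetized with pentobarbital 40 mg/kg iv plus infusion of 0.1 mg kg-1 min-1. Compounds in isotonic NaCl, given iv; 0.9% NaCl as control. Bronchial mucus sampled by bronchoscope, dialyzed against water at 0 °C for 24 h, freeze-dried, taken up at 1% w/v in 0.1 M Tris pH 7. Viscosity 1 h after dosing expressed as % of initial, mean ± SD.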

The test system of experiment [3] is Canis familiaris. Description: Percent viscosity was determined in canine bronchial mucus, 1 hr after intravenous administration of 0.2 mg/kg. Format: functional, Canis lupus familiaris. Summed up:
as §1

The subject of experiment [4] is Canis familiaris. The experiment can be described thus: Percent viscosity was determined in canine bronchial mucus, 1 hr after intravenous administration of 0.5 mg/kg. Format: functional, Canis lupus familiaris. In a few lines:
as §1

The subject of experiment [5] is Mus musculus. The experiment can be described thus: Bronchosecretory activity measured as tracheal secretion of phenol red in mouse after subcutaneous administration.

The structures appear in SMILES notation.

In the experiment with Mus musculus [1] (Mus musculus, po), `c1ccc(CSc2ccccn2)nc1` yielded an ED50 of 21.8 µmol/kg.

The compound `c1cncc(CSc2nc3ccccc3[nH]2)c1` registered an ED50 in the experiment on Mus musculus [1] (Mus musculus, po) of 31.8 µmol/kg.

`Cc1ccc(S(=O)(=O)Cc2cccnc2)cc1` showed an ED50 with Mus musculus [1] (Mus musculus, po) of 141 µmol/kg.

For the compound `COc1cccc(SCc2cccnc2)c1`, the ED50 in the experiment on Mus musculus [1] (Mus musculus, po) came to 182 µmol/kg.

The compound `Nc1c(Br)cc(Br)cc1CN[C@H]1CC[C@H](O)CC1` [AMBROXOL] returned an ED50 with Mus musculus [1] (Mus musculus, po) of 603 µmol/kg.

In the experiment with Mus musculus [1] (Mus musculus, po), `Cn1ccnc1S(=O)(=O)Cc1cccnc1` yielded an ED50 of 95.8 µmol/kg.

Take `Cc1ccc(CSc2ncccn2)cn1`: in the experiment with Mus musculus [1] (Mus musculus, po), the ED50 stood at 298 µmol/kg.

Regarding `Cl.c1cnc(SCc2cccnc2)nc1`, the Activity came out at 109% with Canis familiaris [2], 28% in the experiment on Canis familiaris [3] and 5.5% in the experiment on Canis familiaris [4]. In the experiment with Mus musculus [1], this compound yielded an ED50 of 5.34 µmol/kg.

Regarding `Nc1cc(O)nc(SCc2ccc(Cl)nc2)n1`, the Activity with Canis familiaris [3] stood at 84.2%; in the experiment on Canis familiaris [4] it was 19.7%. For the same compound, the ED50 in the experiment with Mus musculus [1] (Mus musculus, po) turned out to be 8.3 µmol/kg.

In the experiment with Mus musculus [1] (Mus musculus, po), `Cc1ccc([S+]([O-])Cc2cccnc2)cc1` (configuration not stated) gave an ED50 of 149 µmol/kg.

As to `Clc1ccc(SCc2cccnc2)cc1`, the ED50 in the experiment with Mus musculus [1] (Mus musculus, po) amounted to 22 µmol/kg.

`Cc1cc(C)nc(SCc2cccnc2)n1` came in with an ED50 in the experiment on Mus musculus [1] (Mus musculus, po) of 44.8 µmol/kg.

Turning to `Cc1cc(O)nc(SCc2cccnc2)n1`, the ED50 in the experiment on Mus musculus [1] (Mus musculus, po) was found to be 64.3 µmol/kg.

`Nc1ccnc(SCc2cccnc2)n1` came in with an ED50 with Mus musculus [1] (Mus musculus, po) of 22.9 µmol/kg.

As to `Cc1ccc2nc(SCc3cccnc3)oc2c1`, the ED50 in the experiment on Mus musculus [1] (Mus musculus, po) amounted to 51.2 µmol/kg.

With `c1ccc(CSc2nc3ccccc3o2)nc1`, the ED50 with Mus musculus [1] (Mus musculus, po) is 157 µmol/kg.

The compound `Cc1ccnc(SCc2cccnc2)n1` registered an ED50 with Mus musculus [1] (Mus musculus, po) of 39.4 µmol/kg.

Turning to `c1ccc(SCc2cccnc2)nc1`, the ED50 with Mus musculus [1] (Mus musculus, po) was determined as 7.63 µmol/kg.

Consider `c1ccc(-c2nc(SCc3cccnc3)oc2-c2ccccc2)cc1`, for which the ED50 in the experiment on Mus musculus [1] (Mus musculus, po) is 13.1 µmol/kg.

In the experiment with Mus musculus [1] (Mus musculus, po), `Cc1ccc(SCc2cccnc2)cc1` had an ED50 of 39.7 µmol/kg.

The compound `N=c1cc(N)nc(SCc2cccnc2)[nH]1` came in with an ED50 with Mus musculus [1] (Mus musculus, po) of 272 µmol/kg.

Regarding `Oc1ccnc(SCc2cccnc2)n1`, in the experiment on Mus musculus [1] (Mus musculus, po), it took a dose of 456 µmol/kg to reach the 50% effect level (ED50).

On to `c1cnc(SCc2ccncc2)nc1`, for which the 50% effect level in the experiment with Mus musculus [1] (Mus musculus, po) (ED50) was put at a dose of 41.7 µmol/kg.

In the experiment on Mus musculus [1] (Mus musculus, po), `CC(Sc1ncccn1)c1cccnc1` (configuration not stated) gave an ED50 of 42.6 µmol/kg.

Consider `Cn1ccnc1SCc1cccnc1`, for which the 50% effective dose (ED50) with Mus musculus [1] (Mus musculus, po) is 5.35 µmol/kg.

As for `Nc1cc(O)nc(SCc2cccnc2)n1`, the Activity came out at 76.3% in the experiment with Canis familiaris [3] and 15.8% with Canis familiaris [4]. In the experiment with Mus musculus [1] (Mus musculus, po), this compound returned an ED50 of 8.93 µmol/kg.

In the case of `[O-][S+](Cc1cccnc1)c1ncccn1` (configuration not stated), it took a dose of 7.82 µmol/kg to reach the 50% effect level in the experiment on Mus musculus [1] (Mus musculus, po) (ED50).

For `c1cncc(CSc2nc3ccccc3o2)c1`, the ED50 with Mus musculus [1] (Mus musculus, po) came to 61.9 µmol/kg.

Compound `c1cncc(CSc2ncnc3[nH]ncc23)c1` came in with an ED50 with Mus musculus [1] (Mus musculus, po) of 41.1 µmol/kg.

In the case of `c1cnc(SCc2cccnc2)nc1`, the ED50 in the experiment with Mus musculus [1] (Mus musculus, po) is 4.67 µmol/kg.

On to `c1cncc(CSc2ccc3ccccc3n2)c1`, for which, in the experiment on Mus musculus [1] (Mus musculus, po), it took a dose of 21.5 µmol/kg to reach the 50% effect level (ED50).

Compound `[O-][S+](Cc1ccncc1)c1ncccn1` (configuration not stated) gave an ED50 in the experiment with Mus musculus [1] (Mus musculus, po) of 391 µmol/kg.

The compound `[O-][S+](Cc1cccnc1)c1ccc(Cl)cc1` (configuration not stated) registered an ED50 in the experiment on Mus musculus [1] (Mus musculus, po) of 43.9 µmol/kg.

In turn, `NCC(O)c1cccc(O)c1` (configuration not stated) [NORFENEFRINE] gave an ED50 in the experiment with Mus musculus [5] of 1.3 µmol/kg.

The compound `O=S(=O)(Cc1cccnc1)c1ccc(Cl)cc1` yielded an ED50 in the experiment with Mus musculus [1] (Mus musculus, po) of 27.9 µmol/kg.

In the experiment on Mus musculus [5], `C[N+](C)(C)CCOC(N)=O` [CARBACHOL] had an ED50 of 0.2 µmol/kg.

For `Clc1ncccc1CSc1ncccn1`, it took a dose of 84.1 µmol/kg to reach the 50% effect level in the experiment with Mus musculus [1] (Mus musculus, po) (ED50).

In the experiment on Mus musculus [1] (Mus musculus, po), `Cc1ccc(C(C)Sc2ncccn2)cn1` (configuration not stated) showed an ED50 of 432 µmol/kg.

For `CC(C)(C)NCC(O)c1ccc(O)c(CO)c1` (configuration not stated) [ALBUTEROL], the 50% effective dose (ED50) in the experiment with Mus musculus [1] (Mus musculus, po, read-out: ED50) was 12.5 µmol/kg.

In the experiment with Mus musculus [1] (Mus musculus, po), `Clc1ccc(CSc2ncccn2)cn1` displayed an ED50 of 84.1 µmol/kg.

In the experiment on Mus musculus [1] (Mus musculus, po), `c1cncc(CSc2nc3ncccc3o2)c1` came in with an ED50 of 38 µmol/kg.

Compound `Cc1ccnc([S+]([O-])Cc2cccnc2)n1` (configuration not stated) registered an ED50 in the experiment with Mus musculus [1] (Mus musculus, po) of 30.9 µmol/kg.

`Cn1ccnc1[S+]([O-])Cc1cccnc1` (configuration not stated) returned an ED50 in the experiment on Mus musculus [1] (Mus musculus, po) of 49.8 µmol/kg.

With `c1cnc(SCc2cccnc2)nc1` [TASULDINE], the 50% effect level in the experiment on Mus musculus [1] (ED50) was put at a dose of 4.82 µmol/kg.

For `c1cncc(CSC2=NCCS2)c1`, it took a dose of 20.3 µmol/kg to reach the 50% effect level in the experiment with Mus musculus [1] (Mus musculus, po) (ED50).

A word on the ED50: it is the dose at which the effect has come halfway, by size or by number of responders.
